# Measured values as given in ChEMBL document CHEMBL3352384, “Synthesis and biological activity of new salicylanilide N,N-disubstituted carbamates and thiocarbamates” (Bioorg Med Chem, 2014).
# Test system: Mycobacterium kansasii
# Test: Antimycobacterial activity against clinical isolate Mycobacterium kansasii 6509/96 assessed as complete growth inhibition after 7 days
# Assay type: functional
# Settings: 6509/96, 168 h
# Outline: (§1)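 Dilutions of M. kansasii inoculum were 10-4 for strain 235/80 and 10-5 for clinical isolate 6509/96. MIC was the lowest concentration giving complete growth inhibition, run in quadruplicate and repeated twice.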
row,Structure (SMILES),MIC
1,CN(C)C(=O)Oc1ccccc1C(=O)Nc1ccccc1,1000 µM
2,O=C(Nc1ccc(F)cc1)c1cc(Cl)ccc1OC(=O)N(c1ccccc1)c1ccccc1,125 µM
3,CN(C(=O)Oc1ccc(Cl)cc1C(=O)Nc1ccc(Cl)cc1)c1ccccc1,32 µM
4,CN(C)C(=O)Oc1ccc(Cl)cc1C(=O)Nc1ccc(C(F)(F)F)cc1,250 µM
5,CN(C(=O)Oc1ccccc1C(=O)Nc1ccccc1)c1ccccc1,250 µM
6,O=C(Nc1ccc(Br)cc1)c1cc(Cl)ccc1OC(=O)N(c1ccccc1)c1ccccc1,32 µM
7,O=C(Nc1ccccc1)c1ccccc1OC(=O)N(c1ccccc1)c1ccccc1,125 µM

# Test system: Mycobacterium kansasii
# Test: Antimycobacterial activity against clinical isolate Mycobacterium kansasii 6509/96 assessed as complete growth inhibition after 21 days
# Assay type: functional
# Settings: 6509/96, 504 h
# Outline: as §1
row,Structure (SMILES),MIC
1,CN(C)C(=O)Oc1ccccc1C(=O)Nc1ccccc1,1000 µM
2,O=C(Nc1ccc(F)cc1)c1cc(Cl)ccc1OC(=O)N(c1ccccc1)c1ccccc1,125 µM
3,CN(C(=O)Oc1ccc(Cl)cc1C(=O)Nc1ccc(Cl)cc1)c1ccccc1,125 µM
4,CN(C)C(=O)Oc1ccc(Cl)cc1C(=O)Nc1ccc(C(F)(F)F)cc1,250 µM
5,CN(C(=O)Oc1ccccc1C(=O)Nc1ccccc1)c1ccccc1,1000 µM
6,O=C(Nc1ccc(Br)cc1)c1cc(Cl)ccc1OC(=O)N(c1ccccc1)c1ccccc1,62.5 µM
7,O=C(Nc1ccccc1)c1ccccc1OC(=O)N(c1ccccc1)c1ccccc1,125 µM

# Test system: Mycobacterium tuberculosis
# Test: Antimycobacterial activity against Mycobacterium tuberculosis H37Rv 331/88 assessed as complete growth inhibition after 21 days
# Assay type: functional
# Settings: H37Rv 331/88, 504 h
# Outline: (§2)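 M. tuberculosis 331/88 (H37Rv) inoculum diluted 10-3, M. avium 330/88 diluted 10-5. MIC is the lowest concentration giving complete growth inhibition. Isoniazid and p-aminosalicylic acid as references. Quadruplicate, repeated twice.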
row,Structure (SMILES),MIC
1,CN(C)C(=O)Oc1ccccc1C(=O)Nc1ccccc1,1000 µM
2,O=C(Nc1ccc(F)cc1)c1cc(Cl)ccc1OC(=O)N(c1ccccc1)c1ccccc1,250 µM
3,CN(C(=O)Oc1ccc(Cl)cc1C(=O)Nc1ccc(Cl)cc1)c1ccccc1,32 µM
4,CN(C)C(=O)Oc1ccc(Cl)cc1C(=O)Nc1ccc(C(F)(F)F)cc1,> 1000 µM
5,CN(C(=O)Oc1ccccc1C(=O)Nc1ccccc1)c1ccccc1,250 µM
6,O=C(Nc1ccc(Br)cc1)c1cc(Cl)ccc1OC(=O)N(c1ccccc1)c1ccccc1,250 µM
7,O=C(Nc1ccccc1)c1ccccc1OC(=O)N(c1ccccc1)c1ccccc1,125 µM

# Test system: Mycobacterium avium
# Test: Antimycobacterial activity against Isoniazid, rifampicin, ofloxacin and ethambutol-resistant Mycobacterium avium 330/88 assessed as complete growth inhibition after 21 days
# Assay type: functional
# Settings: 330/88, 504 h
# Outline: as §2
row,Structure (SMILES),MIC
1,CN(C)C(=O)Oc1ccccc1C(=O)Nc1ccccc1,1000 µM
2,O=C(Nc1ccc(F)cc1)c1cc(Cl)ccc1OC(=O)N(c1ccccc1)c1ccccc1,250 µM
3,CN(C(=O)Oc1ccc(Cl)cc1C(=O)Nc1ccc(Cl)cc1)c1ccccc1,250 µM
4,CN(C)C(=O)Oc1ccc(Cl)cc1C(=O)Nc1ccc(C(F)(F)F)cc1,250 µM
5,CN(C(=O)Oc1ccccc1C(=O)Nc1ccccc1)c1ccccc1,> 1000 µM
6,O=C(Nc1ccc(Br)cc1)c1cc(Cl)ccc1OC(=O)N(c1ccccc1)c1ccccc1,250 µM
7,O=C(Nc1ccccc1)c1ccccc1OC(=O)N(c1ccccc1)c1ccccc1,62.5 µM

# Test system: not listed separately
# Test: Inhibition of Mycobacterium tuberculosis H37Rv isocitrate lyase assessed as glyoxylate phenyl hydrazone formation at 10 uM
# Settings: not given
row,Structure (SMILES),inhibition
1,CN(C)C(=O)Oc1ccccc1C(=O)Nc1ccccc1,10%
2,O=C(Nc1ccc(F)cc1)c1cc(Cl)ccc1OC(=O)N(c1ccccc1)c1ccccc1,22%
3,CN(C(=O)Oc1ccc(Cl)cc1C(=O)Nc1ccc(Cl)cc1)c1ccccc1,17%
4,CN(C)C(=O)Oc1ccc(Cl)cc1C(=O)Nc1ccc(C(F)(F)F)cc1,11%
5,CN(C(=O)Oc1ccccc1C(=O)Nc1ccccc1)c1ccccc1,3%
6,O=C(Nc1ccc(Br)cc1)c1cc(Cl)ccc1OC(=O)N(c1ccccc1)c1ccccc1,19%
7,O=C(Nc1ccccc1)c1ccccc1OC(=O)N(c1ccccc1)c1ccccc1,8%

# Test system: Mycobacterium avium
# Test: Antimycobacterial activity against Isoniazid, rifampicin, ofloxacin and ethambutol-resistant Mycobacterium avium 330/88 assessed as complete growth inhibition after 14 days
# Assay type: functional
# Settings: 330/88, 336 h
# Outline: as §2
row,Structure (SMILES),MIC
1,CN(C)C(=O)Oc1ccccc1C(=O)Nc1ccccc1,1000 µM
2,O=C(Nc1ccc(F)cc1)c1cc(Cl)ccc1OC(=O)N(c1ccccc1)c1ccccc1,250 µM
3,CN(C(=O)Oc1ccc(Cl)cc1C(=O)Nc1ccc(Cl)cc1)c1ccccc1,250 µM
4,CN(C)C(=O)Oc1ccc(Cl)cc1C(=O)Nc1ccc(C(F)(F)F)cc1,250 µM
5,CN(C(=O)Oc1ccccc1C(=O)Nc1ccccc1)c1ccccc1,> 1000 µM
6,O=C(Nc1ccc(Br)cc1)c1cc(Cl)ccc1OC(=O)N(c1ccccc1)c1ccccc1,250 µM
7,O=C(Nc1ccccc1)c1ccccc1OC(=O)N(c1ccccc1)c1ccccc1,62.5 µM

# Test system: not listed separately
# Test: Selectivity index, ratio of IC50 for human HepG2 cells to MIC for atypical mycobacteria
# Settings: not given
# Outline: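 Selectivity index = HepG2 IC50 / MIC. HepG2 cells (passage 3–4) grown in Eagle's MEM with 10% FBS, L-glutamine and non-essential amino acids. Compounds added from DMSO, eight concentrations in triplicate, tetrazolium-reduction colorimetric read-out. IC50 is the concentration reducing viability to 50% of control; 10% DMSO as 0% viability.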
row,Structure (SMILES),Selectivity Index
1,CN(C)C(=O)Oc1ccccc1C(=O)Nc1ccccc1,6
2,CN(C(=O)Oc1ccc(Cl)cc1C(=O)Nc1ccc(Cl)cc1)c1ccccc1,<=9
3,CN(C(=O)Oc1ccccc1C(=O)Nc1ccccc1)c1ccccc1,<=1.1
4,O=C(Nc1ccccc1)c1ccccc1OC(=O)N(c1ccccc1)c1ccccc1,1.7

# Test system: Mycobacterium tuberculosis
# Test: Antimycobacterial activity against Mycobacterium tuberculosis H37Rv 331/88 assessed as complete growth inhibition after 14 days
# Assay type: functional
# Settings: H37Rv 331/88, 336 h
# Outline: as §2
row,Structure (SMILES),MIC
1,CN(C)C(=O)Oc1ccccc1C(=O)Nc1ccccc1,1000 µM
2,O=C(Nc1ccc(F)cc1)c1cc(Cl)ccc1OC(=O)N(c1ccccc1)c1ccccc1,250 µM
3,CN(C(=O)Oc1ccc(Cl)cc1C(=O)Nc1ccc(Cl)cc1)c1ccccc1,32 µM
4,CN(C)C(=O)Oc1ccc(Cl)cc1C(=O)Nc1ccc(C(F)(F)F)cc1,> 1000 µM
5,CN(C(=O)Oc1ccccc1C(=O)Nc1ccccc1)c1ccccc1,250 µM
6,O=C(Nc1ccc(Br)cc1)c1cc(Cl)ccc1OC(=O)N(c1ccccc1)c1ccccc1,250 µM
7,O=C(Nc1ccccc1)c1ccccc1OC(=O)N(c1ccccc1)c1ccccc1,125 µM

# Test system: not listed separately
# Test: Selectivity index, ratio of IC50 for human HepG2 cells to MIC for Mycobacterium tuberculosis H37Rv
# Assay type: toxicity, cell-based
# Settings: read-out: Selectivity Index
# Outline: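 Selectivity index = HepG2 IC50 / MIC. HepG2 cells (passage 3–4) grown in Eagle's MEM with 10% FBS, L-glutamine and non-essential amino acids. Compounds added from DMSO, eight concentrations in triplicate, tetrazolium-reduction colorimetric read-out.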
row,Structure (SMILES),selectivity ratio
1,CN(C)C(=O)Oc1ccccc1C(=O)Nc1ccccc1,6
2,CN(C(=O)Oc1ccc(Cl)cc1C(=O)Nc1ccc(Cl)cc1)c1ccccc1,9
3,CN(C(=O)Oc1ccccc1C(=O)Nc1ccccc1)c1ccccc1,1.1
4,O=C(Nc1ccccc1)c1ccccc1OC(=O)N(c1ccccc1)c1ccccc1,1.7

# Test system: Mycobacterium kansasii
# Test: Antimycobacterial activity against Mycobacterium kansasii 235/80 assessed as complete growth inhibition after 14 days
# Assay type: functional
# Settings: 235/80, 336 h
# Outline: as §1
row,Structure (SMILES),MIC
1,CN(C)C(=O)Oc1ccccc1C(=O)Nc1ccccc1,1000 µM
2,O=C(Nc1ccc(F)cc1)c1cc(Cl)ccc1OC(=O)N(c1ccccc1)c1ccccc1,62.5 µM
3,CN(C(=O)Oc1ccc(Cl)cc1C(=O)Nc1ccc(Cl)cc1)c1ccccc1,125 µM
4,CN(C)C(=O)Oc1ccc(Cl)cc1C(=O)Nc1ccc(C(F)(F)F)cc1,250 µM
5,CN(C(=O)Oc1ccccc1C(=O)Nc1ccccc1)c1ccccc1,500 µM
6,O=C(Nc1ccc(Br)cc1)c1cc(Cl)ccc1OC(=O)N(c1ccccc1)c1ccccc1,125 µM
7,O=C(Nc1ccccc1)c1ccccc1OC(=O)N(c1ccccc1)c1ccccc1,125 µM

# Test system: Mycobacterium kansasii
# Test: Antimycobacterial activity against Mycobacterium kansasii 235/80 assessed as complete growth inhibition after 21 days
# Assay type: functional
# Settings: 235/80, 504 h
# Outline: as §1
row,Structure (SMILES),MIC
1,CN(C)C(=O)Oc1ccccc1C(=O)Nc1ccccc1,1000 µM
2,O=C(Nc1ccc(F)cc1)c1cc(Cl)ccc1OC(=O)N(c1ccccc1)c1ccccc1,62.5 µM
3,CN(C(=O)Oc1ccc(Cl)cc1C(=O)Nc1ccc(Cl)cc1)c1ccccc1,125 µM
4,CN(C)C(=O)Oc1ccc(Cl)cc1C(=O)Nc1ccc(C(F)(F)F)cc1,250 µM
5,CN(C(=O)Oc1ccccc1C(=O)Nc1ccccc1)c1ccccc1,500 µM
6,O=C(Nc1ccc(Br)cc1)c1cc(Cl)ccc1OC(=O)N(c1ccccc1)c1ccccc1,125 µM
7,O=C(Nc1ccccc1)c1ccccc1OC(=O)N(c1ccccc1)c1ccccc1,125 µM

# Test system: Mycobacterium kansasii
# Test: Antimycobacterial activity against Mycobacterium kansasii 235/80 assessed as complete growth inhibition after 7 days
# Assay type: functional
# Settings: 235/80, 168 h
# Outline: as §1
row,Structure (SMILES),MIC
1,CN(C)C(=O)Oc1ccccc1C(=O)Nc1ccccc1,1000 µM
2,O=C(Nc1ccc(F)cc1)c1cc(Cl)ccc1OC(=O)N(c1ccccc1)c1ccccc1,62.5 µM
3,CN(C(=O)Oc1ccc(Cl)cc1C(=O)Nc1ccc(Cl)cc1)c1ccccc1,62.5 µM
4,CN(C)C(=O)Oc1ccc(Cl)cc1C(=O)Nc1ccc(C(F)(F)F)cc1,250 µM
5,CN(C(=O)Oc1ccccc1C(=O)Nc1ccccc1)c1ccccc1,250 µM
6,O=C(Nc1ccc(Br)cc1)c1cc(Cl)ccc1OC(=O)N(c1ccccc1)c1ccccc1,32 µM
7,O=C(Nc1ccccc1)c1ccccc1OC(=O)N(c1ccccc1)c1ccccc1,62.5 µM

# Test system: Mycobacterium kansasii
# Test: Antimycobacterial activity against clinical isolate Mycobacterium kansasii 6509/96 assessed as complete growth inhibition after 14 days
# Assay type: functional
# Settings: 6509/96, 336 h
# Outline: as §1
row,Structure (SMILES),MIC
1,CN(C)C(=O)Oc1ccccc1C(=O)Nc1ccccc1,1000 µM
2,O=C(Nc1ccc(F)cc1)c1cc(Cl)ccc1OC(=O)N(c1ccccc1)c1ccccc1,125 µM
3,CN(C(=O)Oc1ccc(Cl)cc1C(=O)Nc1ccc(Cl)cc1)c1ccccc1,62.5 µM
4,CN(C)C(=O)Oc1ccc(Cl)cc1C(=O)Nc1ccc(C(F)(F)F)cc1,250 µM
5,CN(C(=O)Oc1ccccc1C(=O)Nc1ccccc1)c1ccccc1,500 µM
6,O=C(Nc1ccc(Br)cc1)c1cc(Cl)ccc1OC(=O)N(c1ccccc1)c1ccccc1,62.5 µM
7,O=C(Nc1ccccc1)c1ccccc1OC(=O)N(c1ccccc1)c1ccccc1,125 µM

# Test system: HepG2
# Test: Cytotoxicity against human HepG2 cells assessed as reduction in cell viability after 24 hrs by MTS assay
# Assay type: cell-based
# Settings: HepG2, 24 h
# Outline: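 HepG2 hepatocellular carcinoma cells (passage 3–4) were grown in Eagle's MEM with 10% FBS, 1% L-glutamine and non-essential amino acids. Compounds were added from DMSO at eight concentrations in triplicate, with 10% DMSO as the 0% viability control. Viability was read by tetrazolium salt reduction (CellTiter 96 AQueous One). IC50 is the concentration reducing viability to 50% of control.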
row,Structure (SMILES),IC50
1,CN(C)C(=O)Oc1ccccc1C(=O)Nc1ccccc1,5990 µM
2,O=C(Nc1ccc(F)cc1)c1cc(Cl)ccc1OC(=O)N(c1ccccc1)c1ccccc1,> 100 µM
3,CN(C(=O)Oc1ccc(Cl)cc1C(=O)Nc1ccc(Cl)cc1)c1ccccc1,289 µM
4,CN(C)C(=O)Oc1ccc(Cl)cc1C(=O)Nc1ccc(C(F)(F)F)cc1,6510 µM
5,CN(C(=O)Oc1ccccc1C(=O)Nc1ccccc1)c1ccccc1,280 µM
6,O=C(Nc1ccc(Br)cc1)c1cc(Cl)ccc1OC(=O)N(c1ccccc1)c1ccccc1,> 100 µM
7,O=C(Nc1ccccc1)c1ccccc1OC(=O)N(c1ccccc1)c1ccccc1,211 µM
